test system: Mycobacterium tuberculosis variant bovis; experiment: Antimicrobial activity against Mycobacterium bovis AN5 expressing luciferase reporter gene assessed as growth inhibition after 6 days by luminometry; type: functional; conditions: AN5, 144 h
Method in brief: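 Other mycobacteria (M. avium ssp. avium ATCC 15769, ssp. paratuberculosis ATCC 19698, M. bovis AN5) were grown in 7H9 with 10% OADC and 0.2% glycerol; M. bovis had 0.05% Tween 80 in place of glycerol, and paratuberculosis had mycobactin J (2 mg/ml); all were grown at 39 °C. Serial dilutions were tested by the luciferase luminometry assay and the 50% growth-reduction concentration was read.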

| Compound | GI50 [nM] |
| --- | --- |
| CN(C)/C=C/c1nc(-c2ccc(F)cc2)cc2c1C(=O)c1ccccc1C2=O | 480 |
| O=C1c2ccccc2C(=O)c2c(O)cc(-c3ccccc3)cc21 | 800 |
| COc1ccc(-c2cc(O)c3c(c2)C(=O)c2ccccc2C3=O)cc1 | 380 |
| COc1ccc(-c2cc3c4c(nccc4n2)-c2ccccc2C3=O)cc1 | 520 |
| Cc1ccc(-c2cc3c(c(/C=C/N(C)C)n2)C(=O)c2ccccc2C3=O)cc1 | 580 |
| COc1ccc(-c2cc3c(c(/C=C/N(C)C)n2)C(=O)c2ccccc2C3=O)cc1 | 470 |
| O=C1c2ccccc2-c2nccc3nc(-c4ccccc4)cc1c23 | 670 |
| CN(C)/C=C/c1nc(-c2ccccc2)cc2c1C(=O)c1ccccc1C2=O | 640 |
| CN(C)/C=C/c1nc(-c2ccc(Cl)cc2)cc2c1C(=O)c1ccccc1C2=O | 490 |
| O=C1c2ccccc2-c2nccc3nc(-c4ccc(F)cc4)cc1c23 | 670 |

Source: ChEMBL document CHEMBL2434878, “Synthesis and antimycobacterial activity of analogues of the bioactive natural products sampangine and cleistopholine” (Eur J Med Chem, 2013)
